Compound activity: PubChem, The Scripps Research Institute Molecular Screening Center
ARFGAP1 inh: inhibitors of rat ARFGAP1 GAP activity, primary screen, biochemical, fluorescence polarization, GDP tracer; ADP-ribosylation factor GTPase-activating protein 1 (Rattus norvegicus), Q62848; Arfgap1-stimulated ARF1 GTP hydrolysis, GDP FP detection; inhibition, % at 16.5 µM; 0.26% of 360,000 active;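 active = inhibition above a per-plate limit, mean inhibition of low control wells plus 3 SD, cut at about 25% in these data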;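 also: 0% = DMSO wells with enzyme and 100% = wells lacking Arfgap1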
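Material: truncated rat Arfgap1 GAP domain; Incubation: compound-enzyme preincubation 20 min, reaction 120 min, detection 60 min, 25 °C; Read-out: percent inhibition of Arfgap1-stimulated GTP hydrolysis; Technique: FP, GDP Alexa 633 tracer displaced from anti-GDP antibody, 620/688 nm; Controls: No-Arfgap1 wells (100%) versus DMSO full-reaction wells (0%); Replication: single well per compound.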
TCR-CD3 inh: inhibitors of human TCR-CD3 interaction, primary screen, biochemical, fluorescence, TAMRA-labeled TCR probe; inhibition, % at 9.4 µM; 0.37% of 360,000 active; AID 651800, 2012; in the data active = inhibition above about 19%;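 also: recombinant mutant TCR 2C K166C tagged with TAMRA read by polarization; 0% = receptor in buffer alone and 100% = receptor with positive control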
UHRF1 MBD2 ctr: UHRF1 methylated DNA binding inhibitors, primary screen, counter-screen for MBD2 inhibitor project, biochemical, TR-FRET, human UHRF1, single concentration; E3 ubiquitin-protein ligase UHRF1 (Homo sapiens), Q96T88; UHRF1 binding to methylated oligo; inhibition, % at 4.4 µM; 0.75% of 370,000 active; AID 687016, 2013; in the data active = inhibition above about 21%;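 also: UHRF1 SRA domain binding a hemimethylated CpG hairpin DNA probe; 0% = median of test compound wells and 100% = reference inhibitor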
ASAP1 inh: inhibitors of human ASAP1 ArfGAP activity, primary screen, biochemical, fluorescence polarization; inhibition, % at 16.5 µM; ASAP1-stimulated ARF1 GTP hydrolysis, GDP FP detection; Arf-GAP with SH3 domain, ANK repeat and PH domain-containing protein 1 (Homo sapiens), …; 0.19% of 360,000 active; in the data active = inhibition above about 25%;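 also: 0% = vehicle with enzyme and substrate and 100% = no enzyme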
MBD2 inh: inhibitors of MBD2 binding to methylated DNA, primary screen, biochemical, TR-FRET, DNA-binding domain, human; Methyl-CpG-binding domain protein 2 (Homo sapiens), Q9UBB5; MBD2 binding to methylated oligonucleotide; inhibition, % at 4.4 µM; 0.31% of 370,000 active; in the data active = inhibition above about 13%
LEDGF integ inh: blockers of LEDGF/p75-dependent integrase strand transfer – biochemical, TR-FRET, high throughput, primary screen. HIV-1 integrase (with human LEDGF/p75). TR-FRET IN-LEDGF/p75 DNA integration, Eu/Cy5. inhibition, % at 3.7 µM. 0.64% of 370,000 active. AID 743269, 2014;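 active = inhibition above the screen-wide mean plus 3 SD, cut at about 13% in these data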;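 also: signal is the Cy5 over europium emission ratio at 671 and 618 nm; 0% = plate median of compound wells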
Starred values were filed as active, the others as inactive; nt = not tested or not shown. Shown are actives, neighbours in structure and some others; about 2% of the full set was active somewhere.

SMILES	ARFGAP1 inh	TCR-CD3 inh	UHRF1 MBD2 ctr	ASAP1 inh	MBD2 inh	LEDGF integ inh
CCc1ccccc1NC(=O)C1CCN(c2cnccn2)CC1	0.4	-5.5	3.1	-17.0	4.2	-6.7
O=C1/C(=C\c2ccco2)CCC/C1=C\c1ccco1	-8.8	1.2	55.9*	3.9	18.6*	71.0*
O=C1NC(=O)C2(CCCc3ccc([N+](=O)[O-])cc32)N1 (configuration not stated)	1.0	6.0	-1.1	9.6	-2.5	2.0
Cc1ccccc1NC(=O)Cn1nnc(-c2ccncc2)n1	nt	nt	2.3	nt	1.6	-4.4
Cc1cccc(/C=C2/Sc3ccc(C(=O)NCCN4CCCC4)cc3NC2=O)c1	7.2	0.1	-2.8	-1.4	1.0	-9.0
Cn1c(N)c(C(=O)COC(=O)CCCc2nc3ccccc3s2)c(=O)n(C)c1=O	5.7	-2.7	5.1	12.5	-5.2	-2.1
O=C(CCNC(=O)c1ccccc1Cl)Nc1ccc(S(=O)(=O)N2CCOCC2)cc1	10.1	6.3	-2.6	-3.1	-3.5	0.5
COc1cc2c(cc1OC)CN(c1nc(CN3CCCC3)nc3sc(C)c(C)c13)CC2	-9.7	0.1	33.9*	-11.0	3.5	-3.8
O=C(Nc1ccccc1)c1ccc[n+](Cc2ccc([N+](=O)[O-])cc2)c1	-2.2	3.3	69.4*	-7.4	-0.8	3.6
Cc1ccc(NS(=O)(=O)c2ccc3c(c2)NC(=O)CCS3)c(Br)c1	2.9	-5.8	29.1*	-4.8	1.4	-0.9
CC(=O)Nc1ccc(N=Cc2c(O)c(C(=O)Nc3ccccc3)cc3ccccc23)cc1	-0.8	1.6	-0.2	7.8	4.1	2.6
N#CCc1cccnc1Sc1ccc(Cl)cc1	1.2	-3.6	26.1*	2.0	2.1	0.6
Cc1nc2ccccc2c(=O)n1Cc1ccco1	-2.9	-8.1	2.1	-2.9	6.5	3.0
COc1ccc2[nH]c3c(C)c4ccncc4c(C)c3c2c1	3.4	-5.5	35.6*	0.3	32.6*	4.1
O=C(NNC(=O)c1ccncc1)Nc1ccc(N=Nc2ccccc2)cc1	-13.0	-1.9	-0.3	10.0	-2.0	6.0
COc1cccc(NC(=O)c2cccc(C)c2[N+](=O)[O-])c1	-2.1	1.1	62.5*	-2.0	-2.5	0.4
O=C(CCc1ccccc1)N1CCCC(Nc2ccc(F)cc2)C1 (configuration not stated)	-8.2	5.4	23.4*	-9.8	9.4	5.6
C[N+](C)(C)CCNC(=O)c1ccccc1	0.9	-8.8	0.5	-4.8	-0.2	3.0
CC(C)(C)NC(=O)C(Cc1ccccc1)N1C(=O)c2ccccc2C1=O (configuration not stated)	-7.3	-9.5	1.5	-1.8	7.8	6.8
CC(C)(C)Cc1c(-c2cccc(Cl)c2)nc2ccc(Cl)cn12	-2.1	4.4	23.5*	-1.8	6.9	-0.5
COC(=O)[C@H](C(C)C)N(Cc1cn(Cc2ccc(C)cc2)nn1)S(=O)(=O)c1ccc(F)cc1Br	nt	nt	0.0	nt	4.1	0.2
O=C(NCc1ccccc1)C(c1ccco1)N1CCN(c2ccccc2F)CC1 (configuration not stated)	3.8	-5.0	-2.9	1.1	2.1	-0.9
CCCCC(C(=O)NC(=O)NCc1ccccc1)N1C(=O)c2ccccc2C1=O (configuration not stated)	6.5	0.2	22.7*	16.4	11.7	2.4
CC(C)CCNC(=O)CSc1nc2c(c(=O)[nH]1)CCC2	nt	nt	-3.0	nt	-4.6	-1.1
CCOC(=O)c1sc(NC(=S)NC(=O)c2ccco2)nc1C	8.5	-5.1	3.0	6.8	-2.9	-2.5
SMILES	ARFGAP1 inh	TCR-CD3 inh	UHRF1 MBD2 ctr	ASAP1 inh	MBD2 inh	LEDGF integ inh
CCCCCCn1c(=O)n2n(c1=O)[C@@H]1CN(S(=O)(=O)c3ccc(C)cc3)C[C@]1(O)[C@@H](OC(=O)NCC1CCCCC1)C2	-2.1	-0.7	23.3*	2.1	4.0	-0.1
CCOC(=O)CCC(NC(=O)CCC(=O)NC(CCC(=O)OCC)C(=O)OCC)C(=O)OCC (configuration not stated)	9.6	-4.7	3.1	7.0	4.3	-5.8
Fc1cccc(Cl)c1CNC(c1ccccc1)c1ccccc1	2.4	0.0	58.0*	17.9	-3.7	2.1
COC(=O)c1ccc2nc(-c3ccc(F)cc3)c(Cc3ccccc3)n2c1	-1.5	-2.8	22.8*	-11.4	2.4	7.3
COC(=O)c1ccc(NCc2c(O)ccc(O)c2Br)cc1Cl	17.8	-1.8	-1.4	13.5	-9.5	15.0*
CCOC(=O)c1csc(N)n1	2.9	-2.1	2.2	6.8	-0.3	3.8
COc1cccc(/C=C/C(=O)OCC(=O)NCCC2=CCCCC2)c1	2.0	2.8	36.6*	10.6	0.8	2.9
Cc1ccc(S(=O)(=O)NCC(=O)OCC(=O)Nc2cccc(S(=O)(=O)NC3=NCCCCC3)c2)cc1C	7.1	0.4	1.9	-5.7	2.7	3.2
CN(C)CCOC(C)(c1ccccc1)c1ccccn1 (configuration not stated)	-12.0	5.1	65.6*	3.9	-1.1	2.9
COc1ccc(Cc2c(C(C)(C)C)nc3ccc(C)cn23)c(C)c1	3.2	-5.0	24.0*	7.2	9.5	3.2
CCCC(=O)N(c1ccc(C(=O)O)cc1)c1nc(-c2ccccc2)c(C)s1	-5.4	8.1	41.0*	-3.9	13.1	3.2
C/C(=N\NC(=O)c1cc(C2CC2)nc2ccccc12)c1ccc(C)s1	-3.6	5.6	-2.2	-4.7	-4.9	-2.5
COc1ccccc1S(=O)(=O)N(C)C[C@@H]1OCc2cnnn2CCCC(=O)N([C@H](C)CO)C[C@@H]1C	4.4	4.0	0.1	-7.2	2.8	-0.7
Cc1cccc(NC(=O)[C@@H]2CC(=O)O[C@@H]2c2ccccc2)c1C	nt	nt	1.8	nt	5.4	-3.3
CC(C)(C)c1ccc(C(=O)NC(=S)N2CCCCCC2)cc1	-6.1	1.6	-2.3	-11.3	-1.0	20.5*
O=C(c1cc(COc2ccc(F)cc2Cl)on1)N1CCCC(c2ccccc2)C1 (configuration not stated)	7.6	2.1	-1.4	-4.1	2.2	-0.4
COC/C=C/C1=CC2=CC(=O)C(C)(OC(=O)C3CCCC3)C(=O)C2=CO1 (configuration not stated)	-3.1	8.6	28.7*	20.9	5.0	64.5*
